TRPC4 PAM = allosteric potentiators of mouse TRPC4 channel. Q9QUQ5. HEK293 TRPC4beta/mu-opioid, DAMGO EC20, Fluo-4 Ca2+ flux; hits give high values. B-score at 10 µM. hit rate 0.42% among 310,000. AID 2227;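 active means B-score of calcium response area above 5 SD of library B-scores, with initial fluorescence ratio within 5 SD of library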
Target sequence (Q9QUQ5 whole entry, looked up): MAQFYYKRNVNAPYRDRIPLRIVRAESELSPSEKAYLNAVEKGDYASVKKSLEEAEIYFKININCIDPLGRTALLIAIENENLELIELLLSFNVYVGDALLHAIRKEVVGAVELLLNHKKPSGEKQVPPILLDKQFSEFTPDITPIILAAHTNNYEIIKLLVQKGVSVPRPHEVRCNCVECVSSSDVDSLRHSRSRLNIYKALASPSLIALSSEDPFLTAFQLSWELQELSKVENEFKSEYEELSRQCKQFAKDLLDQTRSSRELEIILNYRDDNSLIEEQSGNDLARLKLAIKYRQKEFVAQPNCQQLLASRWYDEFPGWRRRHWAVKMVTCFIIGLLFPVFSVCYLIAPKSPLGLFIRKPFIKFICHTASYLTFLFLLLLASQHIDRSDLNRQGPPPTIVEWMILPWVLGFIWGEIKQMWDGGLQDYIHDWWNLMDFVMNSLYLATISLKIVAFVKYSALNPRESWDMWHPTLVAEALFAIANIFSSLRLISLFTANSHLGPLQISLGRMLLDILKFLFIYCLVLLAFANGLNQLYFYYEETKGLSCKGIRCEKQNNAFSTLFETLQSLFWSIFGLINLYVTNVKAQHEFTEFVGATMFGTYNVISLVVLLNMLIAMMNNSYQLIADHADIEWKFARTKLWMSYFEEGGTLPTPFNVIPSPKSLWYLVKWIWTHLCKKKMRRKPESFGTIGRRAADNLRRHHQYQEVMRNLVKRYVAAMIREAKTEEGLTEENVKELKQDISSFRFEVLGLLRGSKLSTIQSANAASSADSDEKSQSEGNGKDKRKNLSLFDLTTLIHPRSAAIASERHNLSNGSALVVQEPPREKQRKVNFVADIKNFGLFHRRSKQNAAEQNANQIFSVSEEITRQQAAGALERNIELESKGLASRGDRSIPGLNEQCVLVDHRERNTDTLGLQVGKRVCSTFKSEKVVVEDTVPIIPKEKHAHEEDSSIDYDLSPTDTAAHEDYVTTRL
TRPC6 activator = activates the mouse TRPC6 cation channel | hit rate 0.13% among 310,000 | B-score at 10 µM | HEK293-TRPC6 membrane potential dye fluorescence; hits give high values | Q61143;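 active means B-score of the integrated fluorescence ratio above library mean plus 3 SD, and starting fluorescence ratio within library mean plus 5 SD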;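 further: higher score means more depolarization so channel activation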
TRPC6 inhibitor = inhibitors of mouse TRPC6 channel. HEK293-TRPC6, membrane potential dye, ACh-evoked depolarization; hits give low values. B-score at 10 µM. Q61143. hit rate 1.1% among 310,000;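 active means B-score under library mean minus 3 SD, initial fluorescence not abnormally high, positive integrated signal ratio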;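 further: B-score derived from integrated fluorescence ratio over the kinetic read; more negative B-score means stronger inhibition of depolarization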
TRPC4 block = TRPC4 (mouse) channel inhibition; hit rate 0.39% among 300,000; B-score at 10 µM; HEK293 TRPC4beta/mu-opioid, DAMGO-evoked Fluo4 calcium flux; hits give low values; Q9QUQ5;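 active means B-score over 3 SD under the library average, no early fluorescence shift, positive overall ratio signal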
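Assay system: Stable TRPC4beta/mu-opioid receptor HEK293 cells | Reagent: DAMGO in two steps, submaximal then maximal | Compound dosing: Single concentration per test compound | Signal: Fluo4 Ca2+ flux fluorescence | Evaluation: Per-well B score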
TRPC4 agonist = TRPC4 (mouse) channel activation; HEK293 TRPC4beta/mu-opioid, Fluo4 calcium fluorescence; hits give high values; hit rate 0.49% among 310,000; B-score at 10 µM; AID 2237; Q9QUQ5;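 active means B-score above 5 SD of library B-scores, and initial fluorescence ratio not above library mean plus 5 SD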;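 further: positive B-score marks a calcium rise read as TRPC4 activation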
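Assay system: HEK293 cells stably co-expressing mouse TRPC4beta and mu-opioid receptor / Timing: Fluo4 dye loading 45 min at room temperature, 110 s recording / Signal: Fluo4 calcium-sensitive dye fluorescence, kinetic, 1 Hz baseline / Read-out: integrated baseline-normalised fluorescence ratio, converted to per-well B score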
TRPC4 spec 2 = second selectivity test of TRPC6 inhibitors: effect on mouse TRPC4. shares compounds with TRPC6 inhibitor. HEK293 TRPC4/MOR, membrane potential dye fluorescence; channel activated by saturating DAMGO dose. inhibition, % at 10 µM. hit rate 42% among 920;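 active means compounds whose fluorescence signal differed from control wells by over 3 SD, either direction, in both duplicate plates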
TRPC4 spec = mouse TRPC4 off-target activity of TRPC6 inhibitors. HEK293 TRPC4/mu-opioid, membrane potential fluorescence. AID 2777. hit rate 61% among 920. activity change, negative = inhibition, % at 10 µM. shares compounds with TRPC6 inhibitor;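 active means rise or fall in signal beyond 3 SD of buffer-only wells in both replicate plates, either sign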;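 further: integrated kinetic ratio of fluorescence range over baseline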
HEK293 MPD ctr 2-1 = parental HEK293 nonspecific activity of TRPC6 inhibitors, second screen | shares compounds with TRPC6 inhibitor | parental HEK293 membrane potential dye fluorescence; maximal acetylcholine challenge after compound addition | signal change vs control, % at 10 µM | hit rate 31% among 920;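 active means membrane potential signal moving either way by over 3 SD of the maximum-effect control, in both duplicate plates, meaning non-specific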
HEK293 MPD ctr-1 = parental HEK293 nonspecific activity of TRPC6 inhibitors | shares compounds with TRPC6 inhibitor | parental HEK293 membrane potential dye fluorescence | membrane potential signal change, % at 10 µM | hit rate 60% among 920 | AID 2780;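 active means membrane potential signal shifting up or down by more than 3 SD of buffer-only wells, on both duplicate plates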
HEK293 MPD ctr-2 = checks TRPC6 modulator effects in parental HEK293 cells. shares compounds with TRPC6 inhibitor. membrane potential dye fluorescence. membrane potential signal change, % at 10 µM. hit rate 51% among 2,400. AID 488924;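 active means membrane potential signal moves up or down beyond 5 SD from buffer-only wells, on both duplicate plates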
HEK293 MPD ctr 2-2 = parental HEK293 nonspecific activity of TRPC6 modulators, second screen; shares compounds with TRPC6 inhibitor; membrane potential dye fluorescence; after compound, maximal acetylcholine stimulation; inhibition, % at 10 µM; hit rate 14% among 2,400; AID 488926;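 active means membrane potential signal drops by more than 5 SD from the mean control signal, in both duplicate plates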
TRPC4 ctr mod = tests whether TRPC6 modulators also affect mouse TRPC4; shares compounds with TRPC6 inhibitor; HEK293 TRPC4/mu-opioid, membrane potential fluorescence; percent change from control (negative = decrease, positive = increase), % at 10 µM; hit rate 69% among 2,400; AID 488927;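 active means membrane potential signal moved up or down beyond 5 SD of buffer control wells, in both duplicate plates, actives on both sides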
TRPC4 ctr inh 2 = second selectivity test of TRPC6 modulators against mouse TRPC4; shares compounds with TRPC6 inhibitor; HEK293 TRPC4/mu-opioid, membrane potential dye fluorescence; stimulated with maximal-effect DAMGO; inhibition, % at 10 µM; hit rate 55% among 2,400; AID 488928;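 active means drop in membrane potential signal beyond 5 SD of the control wells in both duplicate plates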;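 further: TRPC4 counter screen for TRPC6 hits run under conditions tuned for TRPC6 not TRPC4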
TRPC6 inh conf = confirmation of mouse TRPC6 inhibitors | shares compounds with TRPC6 inhibitor | HEK293-TRPC6, membrane potential dye, ACh-evoked depolarization | inhibition, % at 10 µM | hit rate 43% among 3,300 | AID 488960;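 active means fluorescence ratio falls more than 5 SD below the full-stimulation control mean, in both duplicate runs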;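 further: integrated fluorescence ratio of peak minus minimum over baseline after agonist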
TRPC6 act conf = mouse TRPC6 activator confirmation | hit rate 11% among 2,800 | shares compounds with TRPC6 inhibitor | activation, % at 10 µM | HEK293-TRPC6 membrane potential dye fluorescence, FDSS | AID 488961;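 active means ratio signal rise beyond 5 SD above unstimulated control wells' mean, seen in both duplicate runs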
A number is an active result; n = inactive; x = not tested or not shown. Rows were chosen to be rich in hits. Some 2.3% of all compounds tested hit in one or more screens of this group.

SMILES	TRPC4 PAM	TRPC6 activator	TRPC6 inhibitor	TRPC4 block	TRPC4 agonist	TRPC4 spec 2	TRPC4 spec	HEK293 MPD ctr 2-1	HEK293 MPD ctr-1	HEK293 MPD ctr-2	HEK293 MPD ctr 2-2	TRPC4 ctr mod	TRPC4 ctr inh 2	TRPC6 inh conf	TRPC6 act conf
Cc1cccn2c(=O)c3cc(C(=O)NC4CCCC4)c(=N)n(C4CCCC4)c3nc12	n	n	-5.19	n	n	x	x	x	x	-151.0%	n	-54.5%	48.0%	49.0%	n
O=C(NCCc1ccccc1C(F)(F)F)C1CCC(=O)N(CCCN2CCCC2=O)C1 (stereo unspecified)	n	n	n	n	n	x	x	x	x	x	x	x	x	x	x
Cc1sc2ncnc(OCC(=O)NCc3cccs3)c2c1C	n	n	n	n	n	x	x	x	x	x	x	x	x	x	x
CCN(CC)CC#CCC(C)(c1ccccc1)c1ccccc1	n	n	-4.98	n	n	x	x	x	x	142.5%	n	36.5%	n	n	x
CC(C)(C)n1nnnc1C(c1ccccc1)N1CCc2ccccc2C1 (stereo unspecified)	n	n	-7.6	n	n	n	12%	n	6.8%	x	x	x	x	n	n
O=C(Nc1ccc(Cl)cc1)c1ccc(-n2cncn2)c([N+](=O)[O-])c1	n	n	-5.5	n	n	x	x	x	x	-106%	n	n	56%	n	n
Cc1ccccc1C(OCCN(C(C)C)C(C)C)c1ccccc1 (stereo unspecified)	n	n	-5	n	n	x	x	x	x	209%	88%	44%	44%	80%	x
CCN(CC)CCn1c(=N)n(CCOc2ccccc2)c2ccccc21	n	n	-12	n	n	52%	15%	272%	6.5%	x	x	x	x	n	n
COc1ccc(Nc2ccc([N+](=O)[O-])cc2[N+](=O)[O-])cc1	n	n	n	n	n	x	x	x	x	x	x	x	x	x	x
COCCCNC(=O)C1CCC(CNS(=O)(=O)c2ccc(C)cc2)CC1 (stereo unspecified)	n	n	-6.29	n	n	x	x	x	x	99.0%	n	22.5%	n	n	n
C[n+]1cccc(/C=N/Nc2nc(Cl)c(C#N)c(Cl)c2Cl)c1	n	n	-6.24	n	n	x	x	x	x	n	79.5%	-13.5%	n	n	n
COc1ccc(-c2csc(NCc3ccco3)n2)cc1C	n	n	n	n	n	x	x	x	x	x	x	x	x	x	x
CCc1ccc(N=C2N=C(N)c3ccccc32)cc1	n	n	-7.8	n	n	28%	-21%	n	-465%	x	x	x	x	71%	n
O=C(Nc1ccc(-n2cccc2)cc1)C1CC1	n	n	n	n	n	x	x	x	x	x	x	x	x	x	x

Screening data as filed in PubChem.
